The source of these data is ChEMBL document CHEMBL3769349, “Antiretroviral (HIV-1) activity of azulene derivatives” (Bioorg Med Chem, 2016).

Data set [1] relates to Human immunodeficiency virus 1. Briefly: Antiretroviral activity against HIV-1 based virus like particles infected in U2OS cells assessed as Gluc activity at highest non-toxic concentration. It is filed as functional.
Data set [2] in a line: Cytotoxicity against human U2OS cells assessed as cell viability at highest non-toxic concentration.
Data set [3] has as its system Human immunodeficiency virus 1. As to the kind of experiment: Antiretroviral activity against HIV-1 based virus like particles infected in U2OS cells. The settings on record: Human immunodeficiency virus 1, U2OS. Format: functional, organism-based.
A short description of data set [4]: Cytotoxicity against human U2OS cells. It is filed as cell-based. The gist of the method: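 Cytotoxicity measured by real-time impedance monitoring (xCELLigence RTCA DP) in U2OS cells kept in IMDM with 10% FBS and Pen/Strep. Compounds tested at several concentrations. Viability compared with 0.5% DMSO vehicle-treated cells. Highest non-toxic concentration defined as the level lowering viability by less than 20%.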

The nature of data set [5]: Selectivity index, ratio of CC50 for human U2OS cells to IC50 for HIV-1 based virus like particles infected in U2OS cells. It is filed as functional.
Data set [6] can be described thus: Cytotoxicity against human TZM-bl cells. Format: cell-based.
The nature of data set [7]: Selectivity index, ratio of CC50 for human TZM-bl cells to IC50 for HIV-1 infected in TZM-bl cells. It is filed as functional.
Data set [8] has as its system Human immunodeficiency virus 1. Briefly: Antiretroviral activity against HIV-1 infected in TZM-bl cells after 48 hrs by luciferase assay. As to conditions: Human immunodeficiency virus 1, TZM-bl.
Data set [9] addresses Human immunodeficiency virus type 1 reverse transcriptase (Human immunodeficiency virus 1) (UniProt Q72547). Briefly: Inhibition of recombinant HIV-1 reverse transcriptase at 500 uM using 234 nt long RNA template after 10 mins by liquid scintillation analysis. The gist of the method:
(§1)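 Cell-free DNA polymerase assay with recombinant HIV-1 reverse transcriptase (1 unit). Nucleotides: dATP/dGTP/dTTP, cold dCTP and [³³P]dCTP. Enzyme and compound preincubated 10 min at room temperature. Synthesis started with annealed 234-nt RNA template/18-nt DNA primer. Filter-bound radioactivity counted by liquid scintillation. DMSO served as negative control.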

For data set [10], the target named is Human immunodeficiency virus type 1 reverse transcriptase (Human immunodeficiency virus 1, UniProt Q72547). As to the kind of experiment: Inhibition of recombinant HIV-1 reverse transcriptase using 234 nt long RNA template after 10 mins by liquid scintillation analysis. The gist of the method: as §1

Each structure is given as a SMILES string. Activity calls are given as the source filed them.

For `Cc1ccnc2c1NC(=O)c1cccnc1N2C1CC1` [NEVIRAPINE], the Activity in data set [1] worked out at 0.01%.
One may read the viability as a read-out of living cells in per cent, often relative to untreated cells. For orientation: IC50 means the midpoint of a concentration-inhibition curve. On to `CCOC(=O)c1ccc2cccccc1-2`, for which the viability in [2] was 85%. Moreover, in [1], the Activity is 52%. Further, the IC50 in [3] was greater than 75 µM.
Broadly, the CC50 is the concentration that lowers cell viability or growth by half. A low value points to greater toxicity to the cells. Turning to `Oc1cc2cccccc-2c1`, the viability in [2] was found to be 80%. Further, in data set [1], the Activity worked out at 51%. Moreover, the figures for the cytotoxic concentration (CC50) in data set [4] and in data set [6] were 26.8 µM and 60 µM, respectively. In addition, the results for the half-inhibitory concentration (IC50) in data set [3] and in data set [8] were 2.2 µM and 8.5 µM, respectively. For the same compound, the “Ratio CC50/IC50” value in data set [5] stood at 12.2; in data set [7] it was 7.
Regarding `N#Cc1cccc(-c2ccc3cccccc2-3)c1`, the viability in data set [2] worked out at 80%. The Activity in data set [1] is 63%.
As for `CCOC(=O)c1c2cccccc-2c(C(=O)OCC)c1O`, the inhibition entry in data set [9] is “Active”. In data set [2], the viability came out at 80%. Also, the Activity in [1] is on record as 3.5%. The 50% cytotoxic concentration (CC50) in data set [4] is 72.2 µM; in data set [6], 65 µM. Further, the IC50 in data set [3] is 4.4 µM; in data set [10] it was 104 µM; in data set [8] it was 20 µM. In addition, the “Ratio CC50/IC50” value in data set [5] worked out at 16.4; in data set [7] it was 3.
As for `O=C(O)c1cccc(-c2cc(Cl)c3cccccc2-3)c1`, in [2], the viability amounted to 92%. The Activity in [1] is given as 103%.
Taken in the same sequence, the figures for `Cc1ccc(C(C)C)cc2c(C)ccc1-2` [GUAIAZULEN] were 106% and 48%.
Taken in the same sequence, the figures for `CCOC(=O)c1ncc(-c2ccc3cccccc2-3)cc1F` were 86% and 80%.
On the same counts, the results for `Clc1cc(Br)c2cccccc1-2` are 101% and 32%.
Regarding `Brc1cc(Br)c2cccccc1-2`, the viability in data set [2] turned out to be 96%. For the same compound, the Activity in [1] is reported as 36%.
Taken in the same sequence, the figures for `Clc1cc(-c2ccccc2)c2cccccc1-2` were 88% and 94%.
Taken in the same sequence, the figures for `Clc1cc(N2CCOCC2)c2cccccc1-2` were 80% and 98%.
`CCOC(=O)c1c(O)cc2cccccc1-2`: the viability in [2] worked out at 89%. In addition, the Activity in data set [1] is 6.4%. Besides, the CC50 worked out at 344 µM in data set [4] and 260 µM in data set [6]. In data set [3], this compound displayed a 50% inhibitory concentration (IC50) of 10.1 µM. For the same compound, the “Ratio CC50/IC50” value in data set [5] is listed as 34.1.
As to `Cc1cc(S(=O)(=O)[O-])c2c(C)ccc(C(C)C)cc1-2.[Na+]` [SODIUM GUALENATE], the viability in data set [2] is 91%. In addition, in [1], the Activity is 154%.
On the same counts, the results for `CCOC(=O)c1ccc(-c2cc(C(=O)OCC)c3cccccc2-3)o1` are 83% and 70%.
Taken in the same sequence, the figures for `Clc1c2cccccc-2c(Cl)c1-c1cncnc1` were 80% and 141%.
On the same counts, the results for `c1ccc(-c2cc(-c3ccccc3)c3cccccc2-3)cc1` are 80% and 124%.
With `Clc1cc(-c2ccncc2)c2cccccc1-2`, the viability in data set [2] turned out to be 80%. Besides, in data set [1], the Activity is 36%.
